Results on two molecules are retold here after ChEMBL document CHEMBL1152185, “Synthesis of a novel 6,14-epoxymorphinan derivative and its pharmacology” (Bioorg Med Chem Lett, 2008).

Structures are written as SMILES. The source made the active and inactive calls. The rule behind the calls is not given here.

Test [1] addresses Mu-type opioid receptor (Mus musculus, UniProt P42866). As to the kind of experiment: Displacement of [3H]DAMGO from mu opioid receptor in mouse whole brain without cerebellum. Put shortly: (§1)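 Competition binding on mouse whole-brain membranes, using [³H]DAMGO for mu and [³H]DPDPE for delta. % specific binding was plotted against log concentration, and IC50 was derived from the curve.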
For orientation: Displacement assays read how much labelled ligand stays bound in the presence of the test substance.

The target of test [2] is Delta-type opioid receptor (Mus musculus, UniProt P32300). The experiment in a line: Displacement of [3H]DPDPE from delta opioid receptor in mouse whole brain without cerebellum. Put shortly:
as §1

Test [3] deals with Kappa-type opioid receptor (Mus musculus) (UniProt P33534). The experiment in a line: Agonist activity at kappa opioid receptor-mediated G-protein activation in mouse whole brain membrane without cerebellum at 10 uM by [35S]GTPgammaS binding assay. In kind it is functional, cell membranes. Put shortly:
(§2)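 Mouse whole-brain membranes (cerebellum removed) incubated with [³⁵S]GTPγS and GDP plus agonist at 10^-5 M, alone or together with nor-BNI or b-FNA (levels not given). The read-out is % stimulation of [³⁵S]GTPγS binding.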
(Binding of GTPγS marks nucleotide exchange on a G protein.)

The target is the same in test [4]. As to the kind of experiment: Agonist activity at kappa opioid receptor-mediated G-protein activation in mouse whole brain membrane without cerebellum at 10 uM by [35S]GTPgammaS binding assay in presence of nor-BNI. Type of test: functional, cell membranes. Put shortly: as §2
The target is the same in test [5]. The experiment in a line: Agonist activity at kappa opioid receptor-mediated G-protein activation in mouse whole brain membrane without cerebellum at 10 uM by [35S]GTPgammaS binding assay in presence of beta-funaltrexamine. In kind it is functional, cell membranes. Put shortly: as §2
Test [6] has as its system Mus musculus. As to the kind of experiment: Antinociceptive activity in mouse at 10 mg/kg, sc by hotplate test. In kind it is functional, organism-based. On the set-up: dose 10 mg/kg. Put shortly:
(§3)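 Mice were given agonist 10 mg/kg sc, and antinociception was read in the hot-plate and tail-flick tests. Pretreatment was saline or nor-BNI (5 or 20 mg/kg sc) 24 h before agonist. Data are mean with SEM, n = 6–8, compared with the saline–agonist group.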

The subject of test [7] is Mus musculus. As to the kind of experiment: Antinociceptive activity in mouse at 10 mg/kg, sc by tail-flick test. Further details: dose 10 mg/kg. In kind it is functional, organism-based. Put shortly:
as §3
Background: Hot-plate and tail-flick tests time the reaction to a heat stimulus.

In test [8] the test system is Mus musculus. As to the kind of experiment: Antinociceptive activity in mouse assessed as inhibition of analgesia at 10 mg/kg, sc pretreated with 20 mg/kg, sc nor-BNI for 24 hrs by hotplate test. In kind it is functional, organism-based. Put shortly: as §3
Test [9] has as its system Mus musculus. The experiment in a line: Antinociceptive activity in mouse assessed as inhibition of analgesia at 10 mg/kg, sc pretreated with 20 mg/kg, sc nor-BNI for 24 hrs by tail-flick test. Type of test: functional, organism-based. Put shortly: as §3
In test [10] the test system is Mus musculus. The experiment in a line: Antinociceptive activity in mouse assessed as inhibition of analgesia at 10 mg/kg, sc pretreated with 20 mg/kg, sc beta-funaltrexamine for 24 hrs by hotplate test. Type of test: functional, organism-based. Put shortly: (§4)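 Mouse hot-plate and tail-flick antinociception after agonist 10 mg/kg sc. Pretreatment was saline, b-FNA 20 mg/kg sc or NTI 3 mg/kg sc, given at 24 h or 30 min before agonist. Data are mean with SEM of 6–8 trials.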

The subject of test [11] is Mus musculus. As to the kind of experiment: Antinociceptive activity in mouse assessed as inhibition of analgesia at 10 mg/kg, sc pretreated with 20 mg/kg, sc beta-funaltrexamine for 24 hrs by tail-flick test. Type of test: functional, organism-based. Put shortly:
as §4

In test [12] the test system is Mus musculus. The experiment in a line: Antinociceptive activity in mouse assessed as inhibition of analgesia at 10 mg/kg, sc pretreated with 3 mg/kg, sc NTI for 24 hrs by hotplate test. Type of test: functional, organism-based. Put shortly:
as §4

Test [13] relates to Mus musculus. The experiment in a line: Antinociceptive activity in mouse assessed as inhibition of analgesia at 10 mg/kg, sc pretreated with 3 mg/kg, sc NTI for 24 hrs by tail-flick test. Type of test: functional, organism-based. Put shortly: as §4
Test [14] has as its target Kappa-type opioid receptor (Cavia porcellus, UniProt P41144). The experiment in a line: Displacement of [3H]U69,593 from kappa opioid receptor in guinea pig cerebellum. Type of test: tissue-based.

Sequence of Kappa-type opioid receptor (Mus musculus) (P33534 whole entry): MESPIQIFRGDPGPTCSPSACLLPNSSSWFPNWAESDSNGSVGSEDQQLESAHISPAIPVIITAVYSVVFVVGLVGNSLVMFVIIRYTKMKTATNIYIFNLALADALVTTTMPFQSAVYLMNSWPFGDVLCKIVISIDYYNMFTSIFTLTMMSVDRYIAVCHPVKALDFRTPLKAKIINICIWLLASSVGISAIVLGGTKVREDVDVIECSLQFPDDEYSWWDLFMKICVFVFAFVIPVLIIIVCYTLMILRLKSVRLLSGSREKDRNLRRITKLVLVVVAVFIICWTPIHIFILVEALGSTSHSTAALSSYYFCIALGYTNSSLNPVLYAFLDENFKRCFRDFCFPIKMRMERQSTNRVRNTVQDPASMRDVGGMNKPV
Sequence of Mu-type opioid receptor (P42866 whole entry): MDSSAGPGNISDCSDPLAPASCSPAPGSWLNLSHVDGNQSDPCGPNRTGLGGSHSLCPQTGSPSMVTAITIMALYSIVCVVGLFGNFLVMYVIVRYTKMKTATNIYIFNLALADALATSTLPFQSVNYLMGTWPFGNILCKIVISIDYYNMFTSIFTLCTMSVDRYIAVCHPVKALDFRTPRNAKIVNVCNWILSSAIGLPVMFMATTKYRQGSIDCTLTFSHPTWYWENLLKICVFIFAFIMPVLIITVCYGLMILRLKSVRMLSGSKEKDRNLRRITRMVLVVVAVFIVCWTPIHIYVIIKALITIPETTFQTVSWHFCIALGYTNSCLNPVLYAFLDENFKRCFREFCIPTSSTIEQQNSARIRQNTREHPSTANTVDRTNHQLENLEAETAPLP
Sequence of Delta-type opioid receptor (P32300 whole entry): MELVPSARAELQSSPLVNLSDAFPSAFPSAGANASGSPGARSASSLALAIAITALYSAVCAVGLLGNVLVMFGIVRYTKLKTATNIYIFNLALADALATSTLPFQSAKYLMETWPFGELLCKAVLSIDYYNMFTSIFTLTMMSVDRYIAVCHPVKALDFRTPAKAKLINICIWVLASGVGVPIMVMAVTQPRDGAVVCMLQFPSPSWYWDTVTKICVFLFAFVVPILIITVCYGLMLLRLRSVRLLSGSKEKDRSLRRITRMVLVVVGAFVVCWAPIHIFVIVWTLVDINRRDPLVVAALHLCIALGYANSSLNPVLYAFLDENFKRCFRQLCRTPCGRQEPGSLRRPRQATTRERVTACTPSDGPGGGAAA
Sequence of Kappa-type opioid receptor (P41144 whole entry): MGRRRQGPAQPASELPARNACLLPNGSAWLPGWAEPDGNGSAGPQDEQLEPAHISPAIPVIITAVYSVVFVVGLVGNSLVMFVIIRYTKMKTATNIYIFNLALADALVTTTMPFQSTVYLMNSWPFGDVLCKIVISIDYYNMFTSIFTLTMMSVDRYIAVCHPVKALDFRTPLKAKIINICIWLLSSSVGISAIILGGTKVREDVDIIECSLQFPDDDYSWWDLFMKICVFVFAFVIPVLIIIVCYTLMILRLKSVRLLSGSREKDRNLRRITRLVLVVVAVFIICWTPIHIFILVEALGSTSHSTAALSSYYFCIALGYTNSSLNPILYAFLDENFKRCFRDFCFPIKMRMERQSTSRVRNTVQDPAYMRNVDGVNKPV

Take `O=C(NC[C@]12CC[C@@]3(O1)[C@@H]1Cc4ccc(O)cc4[C@@]3(CCN1CC1CC1)C2)c1ccccc1`: the IC50 stood at 0.288 nM in test [1] and 2.07 nM in [2]. For the same molecule, the Activity in test [3] is 29.8%; in test [4], 10.7%; in test [5], 19.2%. Also, the result in test [6], in [7], in [8] and in [9] was Active. Also, the outcome in test [10], in test [11], in [12] and in [13] was inactive.

For `O=C1N(CCc2ccccc2)CO[C@]12CC[C@@]1(O)[C@@H]3Cc4ccc(O)c5c4[C@@]1(CCN3CC1CC1)[C@H]2O5`, the Ki in test [1] came out at 4.54 nM; in test [2], 4.82 nM; in [14], 8.66 nM.

By IC50 is commonly meant the concentration at which inhibition is half-maximal. What is called Ki is the dissociation constant of the complex between target and ligand, obtained from inhibition or displacement. A higher Ki goes with weaker binding.
